The IC50 is the concentration that gives 50% inhibition.

The target in assay [1] is T1, Polyunsaturated fatty acid 5-lipoxygenase (Homo sapiens) (UniProt P09917).
T1 sequence (whole entry): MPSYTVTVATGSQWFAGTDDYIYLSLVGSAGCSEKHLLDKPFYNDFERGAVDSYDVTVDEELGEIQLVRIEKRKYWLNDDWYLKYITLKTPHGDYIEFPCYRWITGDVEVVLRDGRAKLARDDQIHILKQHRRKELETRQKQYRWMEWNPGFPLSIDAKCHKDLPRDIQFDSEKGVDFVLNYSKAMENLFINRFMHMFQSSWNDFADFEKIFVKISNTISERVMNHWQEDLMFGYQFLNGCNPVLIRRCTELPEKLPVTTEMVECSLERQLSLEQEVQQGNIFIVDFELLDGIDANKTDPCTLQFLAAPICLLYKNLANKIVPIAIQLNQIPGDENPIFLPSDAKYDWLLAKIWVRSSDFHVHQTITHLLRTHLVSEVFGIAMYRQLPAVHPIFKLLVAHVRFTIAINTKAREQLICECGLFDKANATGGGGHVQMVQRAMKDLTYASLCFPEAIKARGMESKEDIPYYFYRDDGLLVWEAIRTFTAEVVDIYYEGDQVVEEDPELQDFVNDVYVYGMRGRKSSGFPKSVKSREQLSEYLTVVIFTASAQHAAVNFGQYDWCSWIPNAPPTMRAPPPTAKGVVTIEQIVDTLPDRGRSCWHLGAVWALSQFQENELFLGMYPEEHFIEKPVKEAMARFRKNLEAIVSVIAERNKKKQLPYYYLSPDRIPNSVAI
In words: Inhibition of recombinant human 5-LO expressed in Escherichia coli BL21 (DE3) using arachidonic acid as substrate assessed as residual activity preincubated for 10 mins followed by CaCl2 and substrate addition measured after 10 mins by RP-HPLC analysis. The gist of the method:
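Human recombinant 5-LO from E. coli BL21(DE3), ATP-agarose semi-purified (0.5 µg/ml), pre-incubated with compound or 0.1% DMSO at 4 °C. It was pre-warmed 30 s at 37 °C, then started with 2 mM CaCl2 plus 20 µM AA. Stopped after 10 min with ice-cold methanol; products by RP-HPLC. Residual activity at 10 µM; IC50 from 4-5 concentrations; n=3-4.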

Assay [2] concerns the target T1, Polyunsaturated fatty acid 5-lipoxygenase (Homo sapiens). In words: Inhibition of 5-LO in human neutrophils using arachidonic acid as substrate assessed as residual activity preincubated for 15 mins followed by substrate addition measured after 10 mins in presence of Ca2+ ionophore A23187 by HPLC analysis. Summed up: (§1)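 Human neutrophils (5 × 10^6 in 1 ml PBS with 1 mg/ml glucose) pre-incubated 15 min at 37 °C with compound or 0.1% DMSO, then activated with 1 mM CaCl2 and 2.5 µM A23187, with or without 20 µM AA; 5-LO products measured after 10 min. Residual activity at 10 µM; IC50 by nonlinear regression from 4-5 concentrations; mean ± SEM, n=3-4.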

The target in assay [3] is T2, Prostaglandin E synthase (Homo sapiens) (UniProt O14684).
T2 sequence (whole entry): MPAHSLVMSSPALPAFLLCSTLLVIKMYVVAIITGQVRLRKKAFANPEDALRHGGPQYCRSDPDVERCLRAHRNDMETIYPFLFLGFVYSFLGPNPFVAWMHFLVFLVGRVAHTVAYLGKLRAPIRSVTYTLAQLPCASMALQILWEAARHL
In words: Inhibition of mPGES-1 isolated from microsomes of interleukin-1 beta-stimulated human A549 cells assessed as residual activity at 10 uM using PGH2 as substrate preincubated for 15 mins followed by substrate addition measured after 1 min by RP-HPLC analysis.

The target in a further assay is T3, Prostaglandin E synthase (Homo sapiens, UniProt O14684).
T3 sequence (O14684 whole entry): T2 sequence (whole entry)
In words: Inhibition of mPGES-1 isolated from microsomes of interleukin-1 beta-stimulated human A549 cells using PGH2 as substrate preincubated for 15 mins followed by substrate addition measured after 1 min by RP-HPLC analysis. The gist of the method: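 Microsomes from A549 cells treated with IL-1β (1 ng/ml, 72 h), diluted in 0.1 M potassium phosphate pH 7.4 with 2.5 mM glutathione. Pre-incubated 15 min with compound or DMSO, then 20 µM PGH2 (final) for 1 min at 4 °C. IC50 from 4-5 concentrations.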

In assay [4] the target is T4, Polyunsaturated fatty acid 5-lipoxygenase (Homo sapiens, UniProt P09917).
T4 sequence (P09917 whole entry): T1 sequence (whole entry)
In words: Inhibition of 5-LO in human neutrophils using arachidonic acid as substrate assessed as reduction in 5-LO product formation preincubated for 15 mins followed by substrate addition measured after 10 mins in presence of Ca2+ ionophore A23187 by HPLC analysis. The gist of the method:
as §1

Take `Cc1ccc(S(=O)(=O)N(Cc2ccsc2)c2ccc(C(=O)O)cc2)cc1`: the Activity in assay [1] came to 106%; in assay [2], 98.2%; in assay [3], 90.7%.

For `O=C(O)c1ccc(N(CC2CCCCC2)S(=O)(=O)c2ccc(F)cc2)cc1`, the Activity in assay [1] stood at 109%; in assay [2] it was 98.7%; in assay [3], 88.9%.

For `O=C(O)c1ccc(N(Cc2ccc3c(c2)OCO3)S(=O)(=O)c2ccc(-c3ccccc3)cc2)cc1`, in assay [1], the Activity is 88.4%. The results for the half-maximal inhibitory concentration (IC50) (on Prostaglandin E synthase; in assay [4]) were 1.9 µM and 3.2 µM, respectively.

For the compound `Cc1ccc(S(=O)(=O)N(Cc2cccs2)c2ccc(C(=O)O)cc2)cc1`, the values for the Activity in assay [1], in assay [2] and in assay [3] were 92.7%, 104% and 92.5%, respectively.

As for `O=C(O)c1ccc(N(Cc2ccc3c(c2)OCCO3)S(=O)(=O)c2ccc(-c3ccccc3)cc2)cc1`, the Activity in assay [1] amounted to 117%. Moreover, the IC50 was 1.6 µM against Prostaglandin E synthase and 1.1 µM in assay [4].

`O=C(O)c1ccc(N(Cc2ccccc2)S(=O)(=O)c2ccc(-c3ccccc3)cc2)cc1`: the Activity in assay [1] is 96.2%. Further, the values for the IC50 (against Prostaglandin E synthase; in assay [4]) were 4 µM and 3.3 µM, respectively.

Turning to `Cc1ccc(S(=O)(=O)N(Cc2ccccc2)c2ccc(C(=O)NS(=O)(=O)c3ccccc3)cc2)cc1`, the Activity in assay [1] came to 88.9%; in assay [2] it was 80%. This compound also showed a concentration for half-maximal inhibition (IC50) at Prostaglandin E synthase of 2.7 µM.

As for `Cc1ccc(S(=O)(=O)N(Cc2ccc(Cl)c(Cl)c2)c2ccc(C(=O)O)cc2)cc1`, the Activity in assay [1] is 97.6%. Moreover, the results for the IC50 (against Prostaglandin E synthase; in assay [4]) were 6.3 µM and 2.4 µM, respectively.

Regarding `O=C(O)c1ccc(N(Cc2cccs2)S(=O)(=O)c2ccc(Cl)cc2)cc1`, the figures for the Activity in assay [1], in assay [2] and in assay [3] were 86.1%, 97.2% and 96.7%, respectively.

As to `O=C(O)c1ccc(N(Cc2cnc3ccccc3c2)S(=O)(=O)c2ccc(-c3ccccc3)cc2)cc1`, the Activity in assay [1] is 75%. In addition, the half-maximal inhibitory concentration (IC50) worked out at 4.7 µM against Prostaglandin E synthase and 2.1 µM in assay [4].

On to `Cc1ccc(S(=O)(=O)N(Cc2cccs2)c2ccc(CC(=O)O)cc2)cc1`, for which the Activity was determined as 97% in assay [1], 102% in assay [2] and 96.4% in assay [3].

On to `Cc1ccc(S(=O)(=O)N(CC2CCCCC2)c2ccc(C(=O)O)cc2)cc1`, for which the Activity was 91.4% in assay [1], 76.9% in assay [2] and 91.6% in assay [3].

Consider `COc1ccc(CN(c2ccc(C(=O)O)cc2)S(=O)(=O)c2ccc(C)cc2)cc1OC`, for which the Activity in assay [1] was found to be 93.2%; in assay [2], 110%; in assay [3], 95.7%.

In the case of `O=C(O)c1ccc(N(Cc2cccs2)S(=O)(=O)c2ccc(-c3ccccc3)cc2)cc1`, in assay [1], the Activity was 66.4%. The IC50 was 4.7 µM on Prostaglandin E synthase and 4.4 µM in assay [4].

Turning to `O=C(O)c1ccc(N(Cc2ccoc2)S(=O)(=O)c2ccc(-c3ccccc3)cc2)cc1`, the results for the Activity in assay [1] and in assay [3] were 110% and 56.8%, respectively. In assay [4], the IC50 was 8.4 µM.

Regarding `CCCCCCN(c1ccc(C(=O)O)cc1)S(=O)(=O)c1ccc(C)cc1`, the Activity came to 86.1% in assay [1], 65.2% in assay [2] and 79.9% in assay [3].

As to `Cc1ccc(S(=O)(=O)N(Cc2ccc(Cl)cc2)c2ccc(C(=O)O)cc2)cc1`, the Activity in assay [1] was determined as 100%; in assay [2] it was 83.2%; in assay [3] it was 71.2%.

Turning to `Cc1ccc(CN(c2ccc(C(=O)O)cc2)S(=O)(=O)c2ccc(-c3ccccc3)cc2)cc1`, the Activity in assay [1] came to 65.6%. For the same compound, the results for the IC50 (at Prostaglandin E synthase; in assay [4]) were 5.2 µM and 1 µM, respectively.

For `O=C(O)c1ccc(N(Cc2cccs2)S(=O)(=O)c2ccc(-c3ccc4ccccc4c3)cc2)cc1`, the Activity in assay [1] amounted to 71.9%; in assay [2], 69.7%; in assay [3], 76.7%.

With `Cc1ccc(S(=O)(=O)N(Cc2c(F)cccc2Cl)c2ccc(C(=O)O)cc2)cc1`, the Activity in assay [1] was determined as 86.7%; in assay [2] it was 75.4%; in assay [3] it was 85.7%.

`O=C(O)c1ccc(N(Cc2cccs2)S(=O)(=O)c2ccc(C(=O)O)cc2)cc1`: the Activity in assay [1] worked out at 93%; in assay [2], 112%; in assay [3], 94.6%.

Consider `CCCCN(c1ccc(C(=O)O)cc1)S(=O)(=O)c1ccc(C)cc1`, for which the Activity is 99.1% in assay [1], 112% in assay [2] and 79.9% in assay [3].

Consider `O=C(O)c1ccc(N(Cc2ccc3ccccc3c2)C(=O)c2ccc(-c3ccccc3)cc2)cc1`, for which the Activity in assay [1] was 78%. Moreover, the IC50 came to 2.9 µM at Prostaglandin E synthase and 1.7 µM in assay [4].

As for `Cc1ccc(S(=O)(=O)N(Cc2ccc(Oc3ccccc3)cc2)c2ccc(C(=O)O)cc2)cc1`, in assay [1], the Activity is 61.4%. For the same compound, the 50% inhibitory concentration (IC50) stood at 5.3 µM on Prostaglandin E synthase and 3.5 µM in assay [4].

On to `Cc1ccc(S(=O)(=O)N(Cc2ccccc2)c2ccc(C(=O)O)cc2)cc1`, for which the Activity in assay [1] stood at 81.1%; in assay [2], 75.7%; in assay [3], 91.3%.

For the compound `Cc1ccc(S(=O)(=O)N(Cc2ccc3ccccc3c2)c2ccc(C(=O)O)cc2)cc1`, the Activity in assay [1] came to 96.7%; in assay [3] it was 52.8%. In addition, the 50% inhibitory concentration (IC50) in assay [4] amounted to 4.8 µM.

On to `O=C(O)c1ccc(N(CC2CCCCC2)S(=O)(=O)c2ccc(-c3ccccc3)cc2)cc1`, for which the Activity in assay [1] turned out to be 57.5%. In addition, the 50% inhibitory concentration (IC50) against Prostaglandin E synthase amounted to 3.2 µM; in assay [4], 3.4 µM.

As to `Cc1ccc(CN(c2ccc(C(=O)O)cc2)S(=O)(=O)c2ccc(C)cc2)cc1`, the Activity in assay [1] is 93.4%; in assay [2], 96.7%; in assay [3], 82.8%.

For `O=C(O)c1ccc(N(Cc2cccs2)S(=O)(=O)c2ccc(F)cc2)cc1`, the Activity in assay [1] turned out to be 86.7%; in assay [2], 94.6%; in assay [3] it was 96.5%.

As to `CCCCCCN(c1ccc(C(=O)O)cc1)S(=O)(=O)c1ccc(-c2ccccc2)cc1`, in assay [1], the Activity turned out to be 105%. The IC50 came out at 1.9 µM at Prostaglandin E synthase and 1.5 µM in assay [4].

For `CC(C)(C)c1ccc(CN(c2ccc(C(=O)O)cc2)S(=O)(=O)c2ccc(C(C)(C)C)cc2)cc1`, the Activity in assay [1] is 50.2%. The figures for the IC50 (against Prostaglandin E synthase; in assay [4]) were 3.2 µM and 0.7 µM, respectively.

With `Cc1ccc(S(=O)(=O)N(Cc2cccc(Cl)c2)c2ccc(C(=O)O)cc2)cc1`, the figures for the Activity in assay [1], in assay [2] and in assay [3] were 107%, 84.7% and 74.1%, respectively.

Consider `CCCCN(c1ccc(C(=O)O)cc1)S(=O)(=O)c1ccc(-c2ccccc2)cc1`, for which the Activity was 115% in assay [1] and 52.6% in assay [3]. In addition, the IC50 in assay [4] was 4 µM.

Take `O=C(O)c1ccc(N(CC2CCCCC2)S(=O)(=O)c2ccc(Oc3ccccc3)cc2)cc1`: in assay [1], the Activity came out at 72%. The half-maximal inhibitory concentration (IC50) on Prostaglandin E synthase was 2.6 µM; in assay [4], 5.4 µM.

On to `COc1cccc(CN(c2ccc(C(=O)O)cc2)S(=O)(=O)c2ccc(-c3ccccc3)cc2)c1`, for which, in assay [1], the Activity came out at 78.6%. In addition, the results for the IC50 (on Prostaglandin E synthase; in assay [4]) were 6.2 µM and 1.3 µM, respectively.

Take `Cc1ccc(S(=O)(=O)N(Cc2ccccc2Cl)c2ccc(C(=O)O)cc2)cc1`: the Activity in assay [1] worked out at 115%; in assay [2], 95.2%; in assay [3], 71.7%.

The values above are taken from ChEMBL document CHEMBL4270576, “Discovery of a benzenesulfonamide-based dual inhibitor of microsomal prostaglandin E2 synthase-1 and 5-lipoxygenase that favorably modulates lipid mediator biosynthesis in inflammation” (Eur J Med Chem, 2018).
